# In ChEMBL document CHEMBL1156604 (Bioorg Med Chem Lett, 2008):
# Assays:
# [1] = biological target: Kappa-type opioid receptor (Homo sapiens, UniProt P41145); test: Displacement of [3H]U69593 from human kappa opioid receptor expressed in CHO cell membrane; format: cell membranes
# Method in brief: (§1)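 Compounds were tested as hydrochloride salts in competition binding against the tritiated radioligand on CHO cell membranes. Ki values are given ± SEM.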
# [2] = biological target: Mu-type opioid receptor (Homo sapiens, UniProt P35372); test: Displacement of [3H]DAMGO from human mu opioid receptor expressed in CHO cell membrane; format: cell membranes
# Sequence of Mu-type opioid receptor (P35372 whole entry): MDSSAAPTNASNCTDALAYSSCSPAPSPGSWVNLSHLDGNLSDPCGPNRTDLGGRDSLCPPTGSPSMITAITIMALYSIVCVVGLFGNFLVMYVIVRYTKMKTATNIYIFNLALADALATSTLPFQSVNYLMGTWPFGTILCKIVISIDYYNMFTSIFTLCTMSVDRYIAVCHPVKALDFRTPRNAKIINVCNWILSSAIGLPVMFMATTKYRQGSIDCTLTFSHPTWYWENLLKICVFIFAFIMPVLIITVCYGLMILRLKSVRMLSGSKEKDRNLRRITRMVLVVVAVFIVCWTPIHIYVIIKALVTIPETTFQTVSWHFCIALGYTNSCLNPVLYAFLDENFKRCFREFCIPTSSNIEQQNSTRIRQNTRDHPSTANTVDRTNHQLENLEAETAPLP
# [3] = biological target: Delta-type opioid receptor (Homo sapiens, UniProt P41143); test: Displacement of [3H]Naltindole from human delta opioid receptor expressed in CHO cell membrane; format: cell membranes; method in brief: as §1
# Sequence of Delta-type opioid receptor (P41143 whole entry): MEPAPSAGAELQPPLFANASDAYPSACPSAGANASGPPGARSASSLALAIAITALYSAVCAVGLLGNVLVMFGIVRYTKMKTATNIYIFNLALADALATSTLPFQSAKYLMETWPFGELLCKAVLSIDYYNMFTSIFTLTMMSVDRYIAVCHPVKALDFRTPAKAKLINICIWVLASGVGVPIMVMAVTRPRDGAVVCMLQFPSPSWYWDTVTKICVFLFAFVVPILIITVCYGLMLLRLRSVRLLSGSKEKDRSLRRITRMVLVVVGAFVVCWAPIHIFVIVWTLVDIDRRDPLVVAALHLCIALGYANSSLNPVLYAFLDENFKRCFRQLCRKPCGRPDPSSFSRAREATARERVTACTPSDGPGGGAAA
# [4] = species on record: Homo sapiens; test: Selectivity ratio of Ki for human kappa opioid receptor to Ki for human delta opioid receptor
# [5] = species on record: Homo sapiens; test: Selectivity ratio of Ki for human mu opioid receptor to Ki for human delta opioid receptor
# [6] = species on record: Homo sapiens; test: Selectivity ratio of Ki for human mu opioid receptor to Ki for human kappa opioid receptor
# Sequence of Kappa-type opioid receptor (P41145 whole entry): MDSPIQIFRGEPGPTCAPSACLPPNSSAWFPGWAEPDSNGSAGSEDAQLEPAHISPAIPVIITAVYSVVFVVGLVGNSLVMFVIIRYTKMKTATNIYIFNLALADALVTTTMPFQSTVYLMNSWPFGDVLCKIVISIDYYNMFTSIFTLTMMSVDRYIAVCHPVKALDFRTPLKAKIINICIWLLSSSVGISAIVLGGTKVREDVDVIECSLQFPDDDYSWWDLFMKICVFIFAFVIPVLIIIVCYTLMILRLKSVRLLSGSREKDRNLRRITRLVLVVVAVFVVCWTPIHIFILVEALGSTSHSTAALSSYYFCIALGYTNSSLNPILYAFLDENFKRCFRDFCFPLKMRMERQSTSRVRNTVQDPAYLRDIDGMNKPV
Compound,Ki [1],Ki [2],Ki [3],Ratio Ki [4],Ratio Ki [5],Ratio Ki [6]
Oc1ccc2c(c1)[C@@]13CCCC[C@@]1(O)[C@@H](C2)N(CC1CCC1)CC3 [BUTORPHANOL],0.12 nM,,,,,
O=C(Oc1ccc2c(c1)[C@@]13CCCC[C@@]1(O)[C@@H](C2)N(CC1CCC1)CC3)c1ccc(-c2ccccc2)cc1,18 nM,15 nM,690 nM,1,46,1
O=C(COc1ccccc1)Oc1ccc2c(c1)[C@@]13CCCC[C@@]1(O)[C@@H](C2)N(CC1CCC1)CC3,0.048 nM,0.061 nM,22 nM,1.3,458,1
O[C@@]12CCCC[C@@]13CCN(CC1CCC1)[C@@H]2Cc1ccc(OCCc2ccccc2)cc13,9 nM,10 nM,500 nM,1,56,1
O=C(Cc1ccccc1)Oc1ccc2c(c1)[C@@]13CCCC[C@@]1(O)[C@@H](C2)N(CC1CCC1)CC3,0.48 nM,0.32 nM,63 nM,1,197,1.5
Nc1ccc(Oc2ccc3c(c2)[C@@]24CCCC[C@@]2(O)[C@@H](C3)N(CC2CCC2)CC4)cc1,5.2 nM,3.9 nM,930 nM,1,240,1.3
O[C@@]12CCCC[C@@]13CCN(CC1CCC1)[C@@H]2Cc1ccc(OCc2ccccc2)cc13,28 nM,21 nM,670 nM,1,32,1.3
OCCCOc1ccc2c(c1)[C@@]13CCCC[C@@]1(O)[C@@H](C2)N(CC1CCC1)CC3,8.6 nM,18 nM,490 nM,2.1,57,1
NC(=O)COc1ccc2c(c1)[C@@]13CCCC[C@@]1(O)[C@@H](C2)N(CC1CCC1)CC3,67 nM,55 nM,760 nM,1,11,1.2
O=[N+]([O-])c1ccc(Oc2ccc3c(c2)[C@@]24CCCC[C@@]2(O)[C@@H](C3)N(CC2CCC2)CC4)cc1,28 nM,16 nM,1500 nM,1,94,1.8
Cc1ccc(C(C)C(=O)Oc2ccc3c(c2)[C@@]24CCCC[C@@]2(O)[C@@H](C3)N(CC2CCC2)CC4)cc1 (some centres undefined),1.3 nM,2.3 nM,96 nM,1.9,74,1
COc1ccc(CC(=O)Oc2ccc3c(c2)[C@@]24CCCC[C@@]2(O)[C@@H](C3)N(CC2CCC2)CC4)cc1,0.21 nM,0.22 nM,23 nM,1,110,1
C[C@H]1[C@H]2Cc3ccc(C(=O)N(C)CCc4ccc(-c5ccccc5)cc4)cc3[C@@]1(C)CCN2CC1CC1,11 nM,6.7 nM,12 nM,1,1.8,1.6
O=C(Cc1ccc(-c2ccccc2)cc1)Oc1ccc2c(c1)[C@@]13CCCC[C@@]1(O)[C@@H](C2)N(CC1CCC1)CC3,0.87 nM,2.7 nM,190 nM,3.1,218,1
